# Data published in paper PMC10692362 (Acta Pharmaceutica Sinica. B, 2023).
# Substitutions are numbered along the chain they refer to.
# Key:
# [1] = tested on: ERα^WT and ERα^MUT BC cell lines (MCF-7, LCC-2, T-47D, T-47D^D538G, T-47D^Y537S); assay: Apoptosis by flow cytometry; type: cell-based, human; settings: 5 μmol/L, 48 h
# ERα C530S mutant [2] = biological target: T1, ERα C530S mutant (Homo sapiens, UniProt P03372, C530S); assay: Transcriptional activity; type: cell-based
# T1 sequence (P03372 1-595 C530S): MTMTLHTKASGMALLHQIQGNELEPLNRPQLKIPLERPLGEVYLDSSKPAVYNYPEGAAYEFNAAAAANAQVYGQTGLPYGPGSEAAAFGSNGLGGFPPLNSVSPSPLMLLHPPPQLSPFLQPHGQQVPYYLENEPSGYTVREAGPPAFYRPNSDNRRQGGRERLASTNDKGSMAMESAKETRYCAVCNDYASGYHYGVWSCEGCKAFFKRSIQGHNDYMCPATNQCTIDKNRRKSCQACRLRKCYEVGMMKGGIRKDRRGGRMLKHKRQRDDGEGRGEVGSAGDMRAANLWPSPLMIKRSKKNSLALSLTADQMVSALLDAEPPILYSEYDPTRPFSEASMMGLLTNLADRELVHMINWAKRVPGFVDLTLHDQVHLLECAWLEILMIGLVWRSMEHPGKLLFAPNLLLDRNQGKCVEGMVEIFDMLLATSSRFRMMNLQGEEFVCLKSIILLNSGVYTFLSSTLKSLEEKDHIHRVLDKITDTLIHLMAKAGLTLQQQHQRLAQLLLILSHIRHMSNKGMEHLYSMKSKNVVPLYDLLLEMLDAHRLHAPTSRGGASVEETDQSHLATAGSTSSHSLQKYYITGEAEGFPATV
# MCF-7 cells = assay: Cell viability assay; type: cell-based, human
# human ERβ LBD = human ERβ LBD (Homo sapiens, UniProt Q92731); assay: Competitive fluorescence polarization binding assay, ERβ
# Chain of human ERβ LBD (Q92731 264-498 limits assumed): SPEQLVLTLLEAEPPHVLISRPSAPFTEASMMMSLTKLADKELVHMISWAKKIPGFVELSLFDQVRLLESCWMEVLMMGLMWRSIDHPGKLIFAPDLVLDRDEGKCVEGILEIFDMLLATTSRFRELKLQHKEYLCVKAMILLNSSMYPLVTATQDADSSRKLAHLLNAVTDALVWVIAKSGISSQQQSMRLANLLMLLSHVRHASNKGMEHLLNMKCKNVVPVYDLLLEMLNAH
# T-47D^Y537S cells = assay: Cell viability assay; type: cell-based, human; settings: Homo sapiens, 72 h, read-out: T-47D^Y537S IC50
# ERα C530S mutant [3] = biological target: T1, ERα C530S mutant; assay: Immunoblot analysis of ERα C530S mutant protein in HEK-293T cells; type: cell-based; settings: HEK-293T^C530S cells, compared with wild type
# Outline: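 HEK-293T cells transfected with a plasmid carrying the single C530→S530 ERα point mutation, then treated with test compound. Cells lysed in RIPA buffer; proteins separated by SDS-PAGE and transferred to PVDF. Membranes blocked with 5% skim milk, probed overnight with rabbit anti-ERα and mouse anti-β-actin (loading control), then goat anti-rabbit secondary for 1 h. Developed by ECL.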
# ERα [4] = biological target: T2, ERα (Homo sapiens, UniProt P03372); assay: Immunoblot analysis of ERα degradation in LCC-2 cells; type: cell-based; settings: 5 μmol/L over 12 h
# T2 sequence (P03372 1-595): T1 sequence (P03372 1-595 C530S) with S530C
# ERβ [5] = biological target: T3, ERβ (Homo sapiens, UniProt Q92731); assay: ER transcriptional activity; type: cell-based
# T3 sequence (Q92731 whole entry): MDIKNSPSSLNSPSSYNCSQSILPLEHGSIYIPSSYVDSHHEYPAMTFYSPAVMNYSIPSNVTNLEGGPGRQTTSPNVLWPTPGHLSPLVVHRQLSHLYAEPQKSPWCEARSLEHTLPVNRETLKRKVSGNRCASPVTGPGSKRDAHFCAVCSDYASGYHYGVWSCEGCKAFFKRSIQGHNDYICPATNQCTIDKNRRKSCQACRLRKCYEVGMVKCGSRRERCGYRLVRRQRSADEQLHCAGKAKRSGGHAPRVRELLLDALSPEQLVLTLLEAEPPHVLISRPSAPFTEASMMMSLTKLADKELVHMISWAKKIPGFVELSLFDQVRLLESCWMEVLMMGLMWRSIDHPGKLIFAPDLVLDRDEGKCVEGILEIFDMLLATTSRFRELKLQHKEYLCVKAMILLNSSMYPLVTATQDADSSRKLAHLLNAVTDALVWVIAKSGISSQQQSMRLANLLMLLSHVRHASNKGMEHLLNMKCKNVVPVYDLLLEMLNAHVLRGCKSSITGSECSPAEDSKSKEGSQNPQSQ
# ERα [6] = biological target: T2, ERα; assay: Immunoblot analysis of ERα degradation in MCF-7 cells; type: cell-based
# ERα [7] = biological target: T2, ERα; assay: cell-based; type: cell-based
# ERα D538G = biological target: T4, ERα D538G (Homo sapiens, UniProt P03372, D538G); assay: Immunoblot analysis of ERα degradation in T-47D^D538G cells; type: cell-based; settings: 5 μmol/L over 12 h
# T4 sequence (P03372 1-595 D538G): T1 sequence (P03372 1-595 C530S) with S530C, D538G
# ERβ [8] = biological target: T3, ERβ; type: cell-based; settings: 5 μmol/L, HEK-293T cells
# Outline: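 Transfected HEK-293T cells treated with test compound; ERβ protein assessed by immunoblot. Lysates prepared with RIPA buffer, resolved by SDS-PAGE and transferred to PVDF. Membranes blocked in 5% skim milk and developed by ECL, with β-actin as loading control.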
# [9] = control as 0%, 10 nmol/L E2 as 100%
structure (smiles),measurement,setting,value
"CC(C)=CC(=O)Nc1ccc(C2=C(c3ccc(O)cc3)C3OC2CC3S(=O)(=O)N(CC(F)(F)F)c2ccc(O)cc2)cc1 (centres unmarked) [Compound 29c, N-(4-(3-(4-Hydroxyphenyl)-5-(N-(4-hydroxyphenyl)-N-(2,2,2-trifluoroethyl)sulfamoyl)-7-oxabicyclo[2.2.1]hept-2-en-2-yl)phenyl)-3-methylbut-2-enamide]",Induction of apoptosis,[1],significantly induced apoptosis
same,IC50,ERα C530S mutant [2],290 nM
same,Agonist mode ERα C530S Eff (%E2),"ERα C530S mutant [2]; ERα C530S mutant, HEK-293T",2 ± 1 %E2
same,Antagonist mode ERα C530S Eff (%E2),"ERα C530S mutant [2]; ERα C530S mutant, HEK-293T",33 ± 2 %E2
same,Effect of C530S mutation on antagonistic activity,"ERα C530S mutant [2]; HEK-293T^C530S cells, compared with wild type",decreased
same,"fold higher potency than 4-OHT, MCF-7",MCF-7 cells,12 fold
same,IC50,"MCF-7 cells; Homo sapiens, MCF7, 72 h, read-out: MCF-7 IC50",56 ± 4 nM
same,"fold higher potency than Ful, MCF-7",MCF-7 cells; compared with fulvestrant,2.5 fold
same,Ki,human ERβ LBD,10.9 nM
same,RBA ERβ,"human ERβ LBD; IC50 estradiol/IC50 compound × 100, estradiol = 100%",0.61 ± 0.11%
same,IC50,T-47D^Y537S cells,880 ± 150 nM
same,ERα C530S degradation ability,ERα C530S mutant [3],decreased
same,"ERα degradation time course, LCC-2",ERα [4],completely degraded
same,Agonist mode ERβ Eff (%E2),ERβ [5]; [9],19 ± 1 %E2
same,Antagonist mode ERβ Eff (%E2),ERβ [5]; with 10 nmol/L 17β-estradiol,27 ± 2 %E2
same,"ERα degradation time course, MCF-7",ERα [6]; 5 μmol/L over 24 h,completely degraded
same,ERα degradation (immunoblot) at 1 μmol/L,"ERα [6]; MCF-7 cells, 1 μmol/L",efficient ability to degrade ERα
same,ERα degradation (immunoblot),"ERα [6]; MCF-7 cells, 1 or 5 μmol/L",effective in inducing ERα degradation
same,IC50,ERα [7],23 nM
same,Agonist mode ERα Eff (%E2),ERα [7]; [9],5 ± 1 %E2
same,Antagonist mode ERα Eff (%E2),ERα [7]; with 10 nmol/L 17β-estradiol,76 ± 1 %E2
same,"ERα degradation time course, T-47D^D538G",ERα D538G,completely degraded
same,ERβ degradation (immunoblot),ERβ [8],no degradation capacity for ERβ
